# Screens (PubChem BioAssay)
# Not all results are given here.
# PGC1a Ac signal: raises PGC1a acetylation signal in U2OS cells | activation, % at 15.6 µM | U2OS PGC1a acetylation AlphaScreen, overnight | 350,000 tested, 0.21% active;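 active means every replicate reaching activation of at least 50%, whatever the mean replicate activation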;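 further: hits raise the AlphaScreen acetylation signal above neutral controls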
#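 System – flag-PGC1a/GCN5 U2OS cells · Quantity – 7000 U2OS cells per well · Signal – AlphaScreen proximity luminescence, anti-acetyl-lysine antibody · Schedule – overnight compound treatment, 37 °C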
# Numbers without * were called inactive.
SMILES,PGC1a Ac signal
CCCSCC(=O)Nc1ncc2c(n1)-c1ccccc1CC2,-45.1
O=C(Nc1cccn2ncnc12)C(Cl)Cl,-2.5
O=C(N/N=C/C(Br)=C/c1ccccc1)c1cccs1,166.4*
Cc1cc(C)c(C(=O)/C=C/c2ccc(C(C)C)cc2)c(=O)[nH]1,-64.4
O=C(Cc1ccccn1)NCC[C@@H]1CC[C@H](NC(=O)Nc2ccc(C(F)(F)F)cc2)[C@H](CO)O1,-77.9
CCCCn1c(=O)[nH]c(=O)c2c1nc(-c1ccc(OCCC)c(OCC)c1)n2C,-52.5
CCCCN(c1ccccc1)c1ncnc(N)c1[N+](=O)[O-],-52.0
C=CCN(c1ccc(C(=O)Nc2ccc3c(c2)OCO3)cc1)S(C)(=O)=O,-92.7
Cc1ccc(-c2nc(NC(=O)c3nn(C)cc3[N+](=O)[O-])sc2C)cc1C,-91.2
Cn1c(Cl)cnc1C1CC(=O)c2cc(Cl)ccc2O1 (centres undefined),71.3*
C[C@H]1CN([C@@H](C)CO)C(=O)c2cc(NC(=O)Nc3cccc4ccccc34)ccc2O[C@H]1CN(C)S(=O)(=O)c1ccc(Cl)cc1,-41.0
CCN(CC)CCNC(=O)c1ccc2c(c1NCCO)C(=O)c1ccccc1C2=O,-91.6
O=C(Nc1cccc(S(=O)(=O)N2CCOCC2)c1)c1ccco1,67.0*
COc1ccc(Nc2nc(N)c(C(=O)c3ccc(OC)cc3)s2)cc1,82.8*
NS(=O)(=O)c1ccc(CCNC2CC(=O)N(Cc3ccccc3)C2=O)cc1 (centres undefined),-46.1
Cc1ccc(-c2nc(NC(=O)c3nn(C)cc3[N+](=O)[O-])sc2C)cc1,-95.7
Cc1ccc(-c2cnc3c(c2)C(=O)N([C@H](C)CO)C[C@H](C)[C@@H](CN(C)C)O3)cc1,-49.8
Cc1ccc(Cn2ccc(NC(=O)c3nn(C)cc3[N+](=O)[O-])n2)cc1,144.8*
CCN1CC=C2C(C#N)=C(N)C(C#N)(C#N)[C@H](c3cccc(OC)c3OC)[C@H]2C1,-40.9
C=CCn1c(SCc2c(C)noc2C)nc2ccccc2c1=O,74.0*
O=C(N[C@@H]1CC[C@@H](CCNS(=O)(=O)c2ccccc2Cl)O[C@@H]1CO)c1ccc(F)cc1,-48.0
Cc1ccc(S(=O)(=O)Nc2ccccc2C(=O)NCc2cccnc2)cc1,-91.4
CSc1cccc(N2CC(C(=O)NCCN3C(=O)S/C(=C\c4cccnc4)C3=O)CC2=O)c1 (centres undefined),-75.2
COc1cccc(C(=O)c2c[nH]c(C(=O)NCc3cccnc3)c2)c1,85.5*
C=CC(=O)N1C/C(=C/c2ccc(F)cc2)C(=O)/C(=C\c2ccc(F)cc2)C1,-82.7
SMILES,PGC1a Ac signal
Cc1c(C(=O)N2CCN(c3ccccn3)CC2)sc2ncnc(N3CCN(c4ccccc4)CC3)c12,-40.3
CCOc1ccccc1NC(=O)c1ccc2ccccc2c1,-88.2
CCCn1c(-c2ccccc2)cc(SC)c(C#N)c1=O,-92.8
CCN(CC)S(=O)(=O)c1ccc(C(=O)N(c2ccccc2)C2C=CS(=O)(=O)C2)cc1 (centres undefined),-46.1
CCOC(=O)CSc1nnc(-c2ccc(OC)cc2)n1CC,100.1*
COc1ccc(-c2[nH]ncc2-c2ccc3c(c2)OCCO3)c(O)c1,-53.1
Cc1ccccc1Cn1nc(C)c(NC(=O)c2cc(-c3cccs3)on2)c1C,-47.2
Cc1no[n+]([O-])c1COc1cccc(/C=N/Nc2nncn2N)c1,-50.2
CCC(C)(C)n1nnnc1CN(Cc1ccc(Cl)cc1)Cc1ccco1,81.8*
CCCC[C@@]1(C2CCCC2)Cc2cc(OCC(=O)O)c(Cl)c(Cl)c2C1=O,-95.0
COc1ccc(-c2nc3ccccc3c(=O)o2)cc1OC,-49.2
c1ccc(Sc2ccccn2)cc1,-75.8
CCC1NC(=S)N(C2CCCCC2)C1=O (centres undefined),-55.4
Clc1ccc(Oc2cccc(/C=N/n3cnnc3)c2)cc1,-83.3
Cc1ccc(S(=O)(=O)N(CC2CO2)c2ccccc2[N+](=O)[O-])cc1 (centres undefined),-79.1
O=C(CCC1CCN(Cc2ccccc2Cl)CC1)NC1CC1,-94.6
COc1cc(/C=C2\CC(C(C)(C)C)C/C(=C\c3cc(OC)c(OC)c(OC)c3)C2=O)cc(OC)c1OC (centres undefined),-53.2
CC(C)(C)NC(=O)Cn1nnc(-c2ccc(OCc3c(F)cccc3Cl)cc2)n1,65.6*
Oc1ccccc1/C=N/Nc1nc2ccccc2o1,-41.2
Cc1nn(CC(=O)Nc2ccc(C(C)C)cc2)c(C)c1[N+](=O)[O-],-43.2
CCCCOP(=O)(c1ccc(N(C)C)cc1)C(O)c1ccc(OC)cc1 (centres undefined),-82.0
Cc1nn(-c2ccccc2)c(Cl)c1C(=O)N1CCN(c2ncnc3c2cnn3-c2ccccc2)CC1,-58.9
C/C=C/c1ccc2c(c1)O[C@@H](CN(C)C(=O)NC(C)C)[C@H](C)CN([C@H](C)CO)S2(=O)=O,-44.4
COc1ccc(COc2cc(-c3cccc(OC)c3)nc3ccc(NC(=O)c4cccnc4)cc23)cc1,53.0*
COc1ccc(CCNC(=O)COC(=O)c2ccco2)cc1OC,107.8*
